Laboratory results taken from ChEMBL document CHEMBL1158691, “Brevicompanine C, cyclo-(D-Ile-L-Trp), and cyclo-(D-Leu-L-Trp), plant growth regulators from Penicillium brevi-compactum” (2005).
Active and inactive are the calls of the source. The rule behind the calls is not given here.

Legend:
Lactuca sativa [1] = experiment: Induction of root elongation in lettuce seedlings at 1 to 100 mg/L after 4 days under 100 uE/m'2 light; type: functional, organism-based
Summary of the method: (§1)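 Lactuca sativa cv. Kingcisco seeds sown on filter paper wetted with deionized water, 1 day at 24 °C in continuous light (100 μE/m² s). Uniform seedlings (radicles 2 mm) moved to small dishes on filter paper with 1 mL deionized water containing test compound, kept 4 days at 24 °C in continuous light. Hypocotyl and root lengths measured; mean compared with untreated control; triplicate experiments.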

Lactuca sativa [2] = experiment: Inhibition of hypocotyl elongation of lettuce seedlings at 100 mg/L after 4 days under 100 uE/m'2 light relative to control; type: functional; summary of the method: as §1
Lactuca sativa [3] = experiment: Induction of root elongation in lettuce seedlings at 100 mg/L after 4 days under 100 uE/m'2 light relative to control; type: functional; summary of the method: as §1
Lactuca sativa [4] = experiment: Inhibition of hypocotyl elongation in lettuce seedlings at 1 to 100 mg/L after 4 days under 100 uE/m'2 light relative to control; type: functional, organism-based; summary of the method: as §1
Lactuca sativa [5] = experiment: Inhibition of root elongation in lettuce seedlings at 1 to 100 mg/L after 4 days under 100 uE/m'2 light; type: functional, organism-based; summary of the method: as §1
Lactuca sativa [6] = experiment: Induction of hypocotyl elongation in lettuce seedlings at 1 mg/L after 4 days under 100 uE/m'2 light; type: functional; summary of the method: as §1
Lactuca sativa [7] = experiment: Induction of hypocotyl elongation in lettuce seedlings at 10 mg/L after 4 days under 100 uE/m'2 light; type: functional; summary of the method: as §1
Lactuca sativa [8] = experiment: Induction of hypocotyl elongation in lettuce seedlings at 100 mg/L after 4 days under 100 uE/m'2 light; type: functional; summary of the method: as §1

Structure (SMILES)	Activity (Lactuca sativa [1])	Activity (Lactuca sativa [2])	Activity (Lactuca sativa [3])	Activity (Lactuca sativa [4])	Activity (Lactuca sativa [5])	inhibition at 100 µg/mL (Lactuca sativa [2]; 96 h)	Activity (Lactuca sativa [6])	Activity (Lactuca sativa [7])	Activity (Lactuca sativa [8])
CC(C)C[C@H]1NC(=O)[C@H](Cc2c[nH]c3ccccc23)NC1=O	Active	inactive	164%						
CC[C@H](C)[C@H]1NC(=O)[C@H](Cc2c[nH]c3ccccc23)NC1=O	Active	inactive	167%						
O=C(O)Cc1c[nH]c2ccccc12				Active	Active				
C=CC(C)(C)[C@@]12C[C@H]3C(=O)N[C@H](C(C)C)C(=O)N3[C@@H]1Nc1ccccc12 [BREVICOMPANINE]	Active		212%			46%			
C=C1C[C@]23C[C@@]1(O)CC[C@H]2[C@@]12C=C[C@H](O)[C@](C)(C(=O)O1)C2[C@@H]3C(=O)O (stereo partly specified) [GIBBERELLINE]	Active		164%				433%	433%	433%
